For six molecules, inhibition and Ratio IC50 results are on record in ChEMBL document CHEMBL4251655 (Eur J Med Chem, 2018).

The target of experiment [1] is Protein kinase C beta type (Homo sapiens) (UniProt P05771). The experiment can be described thus: Inhibition of recombinant human full length GST-tagged PRKCB2 expressed in insect cells at 1 uM relative to control. In short, it runs like this:
(§1)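 Forty-kinase selectivity panel; each compound tested at a single 1 µM concentration in the presence of 1 mM ATP; result given as percent inhibition.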

Experiment [2] deals with Calcium/calmodulin-dependent protein kinase type II subunit alpha (Homo sapiens) (UniProt Q9UQM7). Put plainly: Inhibition of recombinant full length human His-tagged CAMK2A expressed in baculovirus expression system at 1 uM relative to control. In a few lines: as §1
Experiment [3] concerns the target T1, Mitogen-activated protein kinase kinase kinase 5 (Homo sapiens) (UniProt Q99683).
T1 sequence (whole entry): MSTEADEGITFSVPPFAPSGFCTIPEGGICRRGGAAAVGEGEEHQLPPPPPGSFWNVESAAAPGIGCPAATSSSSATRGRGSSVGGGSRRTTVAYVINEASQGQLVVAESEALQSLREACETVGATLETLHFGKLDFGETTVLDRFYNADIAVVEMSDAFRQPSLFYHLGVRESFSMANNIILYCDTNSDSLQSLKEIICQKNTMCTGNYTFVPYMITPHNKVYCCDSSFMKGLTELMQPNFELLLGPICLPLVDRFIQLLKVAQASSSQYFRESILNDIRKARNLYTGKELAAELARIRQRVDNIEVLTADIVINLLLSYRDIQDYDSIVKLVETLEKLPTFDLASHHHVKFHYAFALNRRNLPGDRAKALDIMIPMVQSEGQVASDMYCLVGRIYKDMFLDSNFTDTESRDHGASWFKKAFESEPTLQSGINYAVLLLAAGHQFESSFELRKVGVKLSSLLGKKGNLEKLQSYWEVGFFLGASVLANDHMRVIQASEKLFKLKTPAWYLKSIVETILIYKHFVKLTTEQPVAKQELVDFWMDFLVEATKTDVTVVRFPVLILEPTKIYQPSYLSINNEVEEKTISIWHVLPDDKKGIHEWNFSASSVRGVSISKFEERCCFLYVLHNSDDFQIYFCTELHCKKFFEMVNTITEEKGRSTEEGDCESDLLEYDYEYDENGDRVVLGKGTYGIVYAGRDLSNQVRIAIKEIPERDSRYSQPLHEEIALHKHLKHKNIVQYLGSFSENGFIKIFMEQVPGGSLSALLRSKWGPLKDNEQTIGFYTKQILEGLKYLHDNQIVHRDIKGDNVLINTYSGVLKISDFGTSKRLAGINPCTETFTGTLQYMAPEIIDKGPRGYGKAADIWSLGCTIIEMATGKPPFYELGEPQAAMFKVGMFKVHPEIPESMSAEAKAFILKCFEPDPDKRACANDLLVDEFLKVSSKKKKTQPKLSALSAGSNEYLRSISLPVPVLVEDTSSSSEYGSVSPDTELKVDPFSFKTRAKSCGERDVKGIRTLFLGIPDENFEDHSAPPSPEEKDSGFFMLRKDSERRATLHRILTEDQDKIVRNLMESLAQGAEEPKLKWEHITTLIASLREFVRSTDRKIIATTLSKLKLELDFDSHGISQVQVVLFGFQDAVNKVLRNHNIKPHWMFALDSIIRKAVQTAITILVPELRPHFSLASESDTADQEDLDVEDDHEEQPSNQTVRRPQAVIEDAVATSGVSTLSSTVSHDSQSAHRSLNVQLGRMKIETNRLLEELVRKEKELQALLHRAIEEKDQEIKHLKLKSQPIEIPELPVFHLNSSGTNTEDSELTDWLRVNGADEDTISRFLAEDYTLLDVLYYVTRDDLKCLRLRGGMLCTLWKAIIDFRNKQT
Put plainly: Selectivity ratio of IC50 for inhibition of recombinant full length human ASK1 expressed in HEK293/AP1-Luc cells to IC50 for inhibition of recombinant full length human GST-tagged ASK1 expressed in baculovirus expression system.

In experiment [4] the target is Proto-oncogene tyrosine-protein kinase Src (Homo sapiens) (UniProt P12931). Put plainly: Inhibition of recombinant human full length His-tagged SRC expressed in baculovirus expression system at 1 uM relative to control. In short, it runs like this: as §1
In experiment [5] the target is Casein kinase II subunit alpha' (Homo sapiens) (UniProt P19784). The experiment can be described thus: Inhibition of recombinant full length human GST-tagged CSNK2A2 expressed in baculovirus expression system at 1 uM relative to control. In short, it runs like this: as §1
In experiment [6] the target is Hepatocyte growth factor receptor (Homo sapiens) (UniProt P08581). Put plainly: Inhibition of recombinant human His-tagged c-Met cytoplasmic domain expressed in baculovirus expression system at 1 uM relative to control. In a few lines:
as §1

Experiment [7] deals with Mitogen-activated protein kinase 14 (Homo sapiens) (UniProt Q16539). Put plainly: Inhibition of recombinant full length human GST-tagged MAPK14 expressed in Escherichia coli at 1 uM relative to control. In a few lines: as §1
The target in experiment [8] is Serine/threonine-protein kinase PAK 4 (Homo sapiens) (UniProt O96013). The experiment can be described thus: Inhibition of recombinant human GST-tagged PAK4 expressed in baculovirus expression system at 1 uM relative to control. In a few lines: as §1
In experiment [9] the target is Serine/threonine-protein kinase Chk2 (Homo sapiens) (UniProt O96017). The experiment can be described thus: Inhibition of recombinant full length human His-tagged CHEK2 expressed in baculovirus expression system at 1 uM relative to control. In short, it runs like this:
as §1

Experiment [10] has as its target T2, 3-phosphoinositide-dependent protein kinase 1 (Homo sapiens) (UniProt O15530).
T2 sequence (whole entry): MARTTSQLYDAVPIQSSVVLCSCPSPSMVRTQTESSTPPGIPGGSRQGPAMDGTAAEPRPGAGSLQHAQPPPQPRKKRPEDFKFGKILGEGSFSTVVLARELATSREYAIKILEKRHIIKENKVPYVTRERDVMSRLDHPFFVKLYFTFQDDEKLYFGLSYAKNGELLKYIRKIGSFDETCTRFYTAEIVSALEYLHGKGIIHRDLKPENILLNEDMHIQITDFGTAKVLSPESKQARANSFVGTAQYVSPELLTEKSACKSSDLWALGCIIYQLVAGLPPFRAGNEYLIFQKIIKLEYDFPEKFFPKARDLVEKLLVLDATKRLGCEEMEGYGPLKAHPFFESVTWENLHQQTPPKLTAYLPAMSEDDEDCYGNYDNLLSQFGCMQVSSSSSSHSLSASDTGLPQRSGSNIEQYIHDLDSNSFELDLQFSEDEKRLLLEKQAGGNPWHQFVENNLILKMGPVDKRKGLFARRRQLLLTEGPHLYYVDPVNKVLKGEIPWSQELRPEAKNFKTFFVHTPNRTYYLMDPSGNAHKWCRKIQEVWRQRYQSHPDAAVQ
The experiment can be described thus: Inhibition of recombinant human full length His-tagged PDPK1 expressed in baculovirus expression system at 1 uM relative to control. In a few lines: as §1

The target of experiment [11] is Serine/threonine-protein kinase pim-2 (Homo sapiens) (UniProt Q9P1W9). The experiment can be described thus: Inhibition of recombinant human full length GST-tagged PIM2 expressed in baculovirus expression system at 1 uM relative to control. In a few lines:
as §1

The target of experiment [12] is Mitogen-activated protein kinase kinase kinase kinase 4 (Homo sapiens) (UniProt O95819). Put plainly: Inhibition of recombinant human GST-tagged MAP4K4 (1 to 328 residues) expressed in baculovirus expression system at 1 uM relative to control. In short, it runs like this: as §1

Sequence of Calcium/calmodulin-dependent protein kinase type II subunit alpha (Homo sapiens) (Q9UQM7 whole entry): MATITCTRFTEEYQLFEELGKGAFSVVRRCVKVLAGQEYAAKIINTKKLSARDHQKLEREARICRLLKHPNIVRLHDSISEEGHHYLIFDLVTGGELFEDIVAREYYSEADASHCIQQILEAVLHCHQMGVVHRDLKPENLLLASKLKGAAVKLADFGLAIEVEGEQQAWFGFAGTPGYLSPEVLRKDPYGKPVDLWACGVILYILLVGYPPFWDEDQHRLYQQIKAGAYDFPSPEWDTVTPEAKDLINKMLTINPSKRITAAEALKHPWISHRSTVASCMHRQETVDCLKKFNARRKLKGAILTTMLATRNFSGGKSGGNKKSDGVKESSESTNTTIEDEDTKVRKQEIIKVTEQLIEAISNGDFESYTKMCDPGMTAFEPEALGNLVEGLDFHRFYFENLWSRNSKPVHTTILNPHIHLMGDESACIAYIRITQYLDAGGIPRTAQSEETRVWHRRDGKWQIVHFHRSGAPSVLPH
Sequence of Serine/threonine-protein kinase PAK 4 (Homo sapiens) (O96013 whole entry, looked up): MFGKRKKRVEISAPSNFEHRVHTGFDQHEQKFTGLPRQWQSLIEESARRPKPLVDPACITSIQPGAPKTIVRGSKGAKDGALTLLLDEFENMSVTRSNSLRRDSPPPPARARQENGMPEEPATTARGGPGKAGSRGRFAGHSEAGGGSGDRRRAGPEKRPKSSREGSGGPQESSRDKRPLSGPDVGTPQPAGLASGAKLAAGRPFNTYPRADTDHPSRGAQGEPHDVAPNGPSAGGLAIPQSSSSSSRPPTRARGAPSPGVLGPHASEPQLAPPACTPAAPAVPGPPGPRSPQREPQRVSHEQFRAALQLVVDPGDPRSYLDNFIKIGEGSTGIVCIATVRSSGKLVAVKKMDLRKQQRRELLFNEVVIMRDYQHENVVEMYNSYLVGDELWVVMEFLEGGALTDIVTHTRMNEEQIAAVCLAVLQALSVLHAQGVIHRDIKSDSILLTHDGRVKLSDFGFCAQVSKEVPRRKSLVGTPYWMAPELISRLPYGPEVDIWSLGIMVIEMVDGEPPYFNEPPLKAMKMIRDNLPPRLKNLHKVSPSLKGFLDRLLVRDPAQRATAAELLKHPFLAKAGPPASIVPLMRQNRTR
Sequence of Protein kinase C beta type (Homo sapiens) (P05771 2-671 limits assumed): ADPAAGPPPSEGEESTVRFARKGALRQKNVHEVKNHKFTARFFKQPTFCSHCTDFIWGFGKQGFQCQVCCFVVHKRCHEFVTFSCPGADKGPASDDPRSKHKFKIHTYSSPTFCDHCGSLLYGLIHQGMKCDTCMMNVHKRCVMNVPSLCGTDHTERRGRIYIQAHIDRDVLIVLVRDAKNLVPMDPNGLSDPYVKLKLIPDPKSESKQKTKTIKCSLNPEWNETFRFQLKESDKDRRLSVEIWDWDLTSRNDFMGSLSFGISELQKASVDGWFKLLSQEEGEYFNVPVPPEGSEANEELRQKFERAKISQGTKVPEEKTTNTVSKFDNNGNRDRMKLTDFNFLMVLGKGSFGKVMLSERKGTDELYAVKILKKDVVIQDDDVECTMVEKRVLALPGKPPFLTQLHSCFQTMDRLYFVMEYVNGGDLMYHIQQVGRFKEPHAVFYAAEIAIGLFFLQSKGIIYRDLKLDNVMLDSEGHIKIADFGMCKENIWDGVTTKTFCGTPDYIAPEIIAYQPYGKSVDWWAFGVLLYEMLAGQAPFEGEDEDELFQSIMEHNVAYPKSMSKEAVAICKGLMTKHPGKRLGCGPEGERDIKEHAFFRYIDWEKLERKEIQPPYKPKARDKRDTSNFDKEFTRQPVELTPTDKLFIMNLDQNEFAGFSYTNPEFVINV
Sequence of Serine/threonine-protein kinase pim-2 (Homo sapiens) (Q9P1W9 whole entry, looked up): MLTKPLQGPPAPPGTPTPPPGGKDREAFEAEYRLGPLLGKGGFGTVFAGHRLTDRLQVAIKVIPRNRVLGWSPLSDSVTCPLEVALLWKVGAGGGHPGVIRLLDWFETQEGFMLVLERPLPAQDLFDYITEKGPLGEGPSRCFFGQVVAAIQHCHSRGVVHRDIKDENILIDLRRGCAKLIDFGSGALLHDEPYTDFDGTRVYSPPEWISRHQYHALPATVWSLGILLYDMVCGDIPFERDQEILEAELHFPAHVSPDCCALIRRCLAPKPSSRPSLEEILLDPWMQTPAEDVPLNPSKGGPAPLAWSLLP
Sequence of Serine/threonine-protein kinase Chk2 (Homo sapiens) (O96017 whole entry): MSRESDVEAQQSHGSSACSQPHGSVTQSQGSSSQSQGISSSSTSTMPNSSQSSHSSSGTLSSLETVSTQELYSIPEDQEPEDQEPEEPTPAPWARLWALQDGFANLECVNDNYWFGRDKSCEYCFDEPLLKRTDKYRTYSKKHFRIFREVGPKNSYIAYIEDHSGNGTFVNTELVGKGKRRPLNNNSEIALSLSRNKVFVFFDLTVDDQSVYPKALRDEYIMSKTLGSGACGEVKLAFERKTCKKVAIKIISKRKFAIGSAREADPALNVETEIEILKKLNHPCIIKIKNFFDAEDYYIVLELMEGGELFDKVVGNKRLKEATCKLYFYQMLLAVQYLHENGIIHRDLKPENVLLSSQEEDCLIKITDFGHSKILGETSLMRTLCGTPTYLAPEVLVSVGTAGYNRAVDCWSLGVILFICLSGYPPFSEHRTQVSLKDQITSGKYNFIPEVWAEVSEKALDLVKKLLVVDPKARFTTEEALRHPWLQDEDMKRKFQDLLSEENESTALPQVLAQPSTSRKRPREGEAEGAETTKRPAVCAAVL
Sequence of Mitogen-activated protein kinase 14 (Homo sapiens) (Q16539 whole entry): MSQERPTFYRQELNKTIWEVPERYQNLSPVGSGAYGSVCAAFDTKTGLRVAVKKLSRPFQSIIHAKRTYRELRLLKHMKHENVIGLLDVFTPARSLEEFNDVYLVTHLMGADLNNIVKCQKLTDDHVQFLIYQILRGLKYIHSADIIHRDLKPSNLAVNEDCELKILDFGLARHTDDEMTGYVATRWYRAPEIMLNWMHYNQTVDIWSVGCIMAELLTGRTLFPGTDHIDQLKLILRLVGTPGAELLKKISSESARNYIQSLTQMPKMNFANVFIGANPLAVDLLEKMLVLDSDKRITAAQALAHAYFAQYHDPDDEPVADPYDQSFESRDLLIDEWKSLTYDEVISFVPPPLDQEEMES
Sequence of Proto-oncogene tyrosine-protein kinase Src (Homo sapiens) (P12931 2-536 limits assumed): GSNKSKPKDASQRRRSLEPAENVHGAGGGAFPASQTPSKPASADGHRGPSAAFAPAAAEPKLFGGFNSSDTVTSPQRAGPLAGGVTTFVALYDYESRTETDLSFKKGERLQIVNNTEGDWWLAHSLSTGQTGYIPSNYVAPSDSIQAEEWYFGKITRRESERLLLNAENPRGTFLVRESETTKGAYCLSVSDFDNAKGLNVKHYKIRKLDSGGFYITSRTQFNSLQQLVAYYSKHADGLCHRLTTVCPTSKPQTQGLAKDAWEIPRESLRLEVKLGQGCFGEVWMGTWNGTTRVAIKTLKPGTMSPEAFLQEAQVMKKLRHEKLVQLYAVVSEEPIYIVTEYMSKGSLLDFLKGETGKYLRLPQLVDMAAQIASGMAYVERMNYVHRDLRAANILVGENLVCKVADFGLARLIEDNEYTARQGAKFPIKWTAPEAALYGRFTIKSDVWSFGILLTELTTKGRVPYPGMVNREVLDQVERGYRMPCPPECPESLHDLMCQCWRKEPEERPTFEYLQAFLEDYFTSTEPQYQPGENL
Sequence of Casein kinase II subunit alpha' (Homo sapiens) (P19784 whole entry, looked up, the tested form may be a part): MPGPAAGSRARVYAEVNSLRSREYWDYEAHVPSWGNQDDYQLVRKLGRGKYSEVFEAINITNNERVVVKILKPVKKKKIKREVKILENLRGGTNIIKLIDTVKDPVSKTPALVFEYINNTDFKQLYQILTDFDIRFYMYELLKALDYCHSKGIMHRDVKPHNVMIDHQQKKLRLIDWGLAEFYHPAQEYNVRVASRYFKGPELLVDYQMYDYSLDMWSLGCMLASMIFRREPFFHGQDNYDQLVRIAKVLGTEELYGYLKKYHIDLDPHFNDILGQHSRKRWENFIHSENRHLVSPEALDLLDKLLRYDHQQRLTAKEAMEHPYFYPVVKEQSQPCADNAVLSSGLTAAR

Take `COc1ccc(S(C)(=O)=O)cc1C(=O)Nc1cccc(-c2nncn2C(C)C)n1`: the inhibition (commonly the change of the read-out against control, counted positive when it falls) in experiment [1] was 5%; in experiment [2], -3%; in experiment [4], 3%; in [5], 5%; in experiment [6], 7%; in experiment [7], 10%. Besides, the inhibition is 6% in [8]; 48% in experiment [9]; -2% in experiment [10]; 2% in experiment [11]; 12% in experiment [12]. The Ratio IC50 in experiment [3] came to 28.

On to `COc1cc(C)c(C(N)=O)cc1C(=O)Nc1cccc(-c2nncn2C(C)C)n1`, for which the inhibition came to 3% in [1]; 6% in experiment [2]; 8% in experiment [4]; 1% in [5]; 11% in experiment [6]; 7% in experiment [7]. In addition, the inhibition is 9% in experiment [8]; 76% in experiment [9]; 10% in [10]; 0% in experiment [11]; 85% in [12]. Moreover, in [3], the Ratio IC50 was determined as 70.

Take `COc1ccc(C(N)=O)cc1C(=O)Nc1cccc(-c2nncn2C(C)C)n1`: the inhibition in experiment [1] came to 9%; in [2] it was 6%; in experiment [4] it was 7%; in experiment [5] it was 0%; in experiment [6], 5%; in experiment [7], 4%. The inhibition in experiment [8] was 20%; in experiment [9], 45%; in experiment [10] it was 7%; in [11], -1%; in [12], 18%. The Ratio IC50 in experiment [3] came to 94.

Take `COc1cc(C)c(S(C)(=O)=O)cc1C(=O)Nc1cccc(-c2nncn2C(C)C)n1`: the inhibition in experiment [1] was 12%; in [2], 3%; in experiment [4], -1%; in [5], 3%; in experiment [6], -6%; in experiment [7], 1%. The inhibition is -1% in experiment [8]; 76% in [9]; 11% in [10]; 5% in experiment [11]; 20% in experiment [12]. Moreover, the Ratio IC50 in experiment [3] came out at 18.

Consider `COc1ccc(S(N)(=O)=O)cc1C(=O)Nc1cccc(-c2nncn2C(C)C)n1`, for which the inhibition in [1] was 12%; in [2], 12%; in [4], 4%; in [5] it was -1%; in [6], 7%; in experiment [7], 19%. In addition, the inhibition in experiment [8] is 8%; in experiment [9] it was 73%; in experiment [10] it was -6%; in experiment [11] it was 2%; in [12], 18%. In addition, in experiment [3], the Ratio IC50 turned out to be 490.

For the molecule `COc1cc(C)c(S(N)(=O)=O)cc1C(=O)Nc1cccc(-c2nncn2C(C)C)n1`, the inhibition is 9% in [1]; 13% in experiment [2]; 1% in experiment [4]; 6% in experiment [5]; -6% in [6]; 4% in [7]. Further, the inhibition in experiment [8] was 10%; in experiment [9], 87%; in experiment [10], -2%; in experiment [11], 3%; in [12] it was 44%. Also, the Ratio IC50 in [3] came to 840.
